High-throughput results: PubChem, several laboratories
KCNK9 inh: inhibitors of human KCNK9 two-pore domain potassium channel | Q9NPC2 | HEK293 KCNK9, FluxOR thallium flux fluorescence; stronger effect = lower value | B-score at 10 µM | hit rate 1.2% among 310,000 | AID 488922;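 active = ratio B-score over 3 SD below the library mean, with starting fluorescence within 5 SD of its mean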;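 note: negative B-score means less thallium flux so channel inhibition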
KCNQ1 block: inhibitors of human KCNQ1 potassium channel; P51787; CHO-K1 KCNQ1, FluxOR thallium flux fluorescence; stronger effect = higher value; hit rate 1.3% among 310,000; B-score at 10 µM;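 active = compounds whose thallium flux B-score, printed positive for inhibition, exceeds three library SD while starting fluorescence stays within three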;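 note: channel opened by potassium depolarization with thallium stimulus after 20 min compound exposure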
KCC2 mod: modulates chloride dependent transport by human KCC2. KCC2 cells, thallium flux FluoZin-2 fluorescence. hit rate 2.2% among 190,000. Q9H2X9. AID 1456. B-score of Tl+ flux slope (higher = more flux/activation; lower = inhibition) at 10 µM;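 active = thallium flux slope and its plate-corrected score both differing from the plate sample mean at a set confidence after two filtering rounds, in either direction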;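 note: slope of fluorescence scaled to starting intensity during 10 to 20 s after thallium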
KCNQ1 act: human KCNQ1 channel potentiation or activation. P51787. CHO-K1 KCNQ1, thallium flux FluxOR fluorescence; stronger effect = higher value. B-score at 10 µM. hit rate 0.35% among 310,000. AID 2648;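 active = fluorescence ratio B-score, a plate-corrected score, at least three library SD, with initial intensity B-score within 5 SD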
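Doses: Single concentration per compound, DMSO matched to controls | Test system: KCNQ1-transfected CHO-K1 cells | Timing: 90 min dye loading and 20 min compound exposure, both at room temperature | Measured by: Kinetic FluxOR thallium fluorescence, 10-s 1-Hz baseline, 110-s post-stimulus read | Medium: Assay buffer with matched DMSO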
hERG protect: shields human hERG channel from block by proarrhythmic agents; Q12809; CHO-hERG, FluxOR thallium flux, dofetilide IC70 present; activation (rescue from dofetilide block), less the hit threshold, % at 10 µM; hit rate 0.51% among 310,000; AID 1511;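 active = activation above the mean of controls blocked by dofetilide plus 5 SD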;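 note: thallium influx through hERG after potassium depolarization seen as dye fluorescence rise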
KCNK3 inh: human KCNK3 channel inhibition, primary screen | hit rate 0.84% among 340,000 | CHO-KCNK3 thallium flux, FluxOR fluorescence; stronger effect = lower value | B-score at 10 µM;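 active = B-score under library mean minus 4 SD, starting fluorescence ratio at most library mean plus 5 SD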;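 note: more negative B-score means stronger inhibition of thallium flux through KCNK3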
Target sequence (O14649 whole entry, looked up): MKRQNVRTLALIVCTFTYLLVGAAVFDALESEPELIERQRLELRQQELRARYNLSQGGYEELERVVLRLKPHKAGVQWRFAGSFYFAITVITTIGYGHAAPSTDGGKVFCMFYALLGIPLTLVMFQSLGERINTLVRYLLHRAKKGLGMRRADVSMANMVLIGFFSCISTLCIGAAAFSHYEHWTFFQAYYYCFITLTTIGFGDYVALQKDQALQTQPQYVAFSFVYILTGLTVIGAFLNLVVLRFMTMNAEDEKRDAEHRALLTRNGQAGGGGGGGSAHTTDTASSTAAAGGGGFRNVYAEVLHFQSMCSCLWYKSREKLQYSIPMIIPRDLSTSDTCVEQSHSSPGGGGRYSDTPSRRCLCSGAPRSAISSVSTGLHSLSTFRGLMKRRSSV
* hit, by the source's call; i = inactive; . = not tested or not shown. This is a sample that favours compounds with a hit; in the whole collection about 4.1% have one here.

SMILES | KCNK9 inh | KCNQ1 block | KCC2 mod | KCNQ1 act | hERG protect | KCNK3 inh
CN(C)S(=O)(=O)c1ccc(N2CCCC2)c(C(=O)NNC(=O)COc2ccc(Cl)cc2)c1 | i | i | . | i | -15 | i
O=C(CSc1nc2ccc([N+](=O)[O-])cc2[nH]1)NC1CCCCCC1 | i | 14* | -0.9 | i | -12 | i
CCCCn1c(SCC(=O)N2CCOCC2)nnc1-c1ccoc1C | i | i | -0.3 | i | 0 | i
Cc1cccc(CN2CCN(C(c3ccccc3)c3ccc(Cl)cc3)CC2)c1 (centres undefined) | i | 8* | 0.4 | i | -13 | i
Cc1ccc(OCCNC(=O)c2cccc(C)c2)cc1 | i | i | . | i | 1 | i
CCCCn1c(=N)n(CC(O)COc2cccc(C)c2)c2ccccc21 (centres undefined) | i | 7* | . | i | -24 | i
COc1ccccc1CCNC(=O)CCn1c(=O)c2cccn2c2ccc(F)cc21 | i | i | . | i | -10 | i
O=C1C(c2ccccc2)=[N+]([O-])c2ccccc21 | i | i | . | i | -1 | i
Cc1nc(NC(=O)CC(C)C)sc1-c1csc(Nc2ccc(Cl)cc2Cl)n1 | i | i | 0.98 | i | -14 | i
O=C(Oc1ccc(C(=S)N2CCOCC2)cc1Cl)c1ccccc1F | i | i | . | i | -3 | i
COc1ccc(CN(Cc2cccn2C)S(=O)(=O)c2ccc(F)cc2)cc1 | -6.8* | i | -1.4 | i | -2 | i
COC(=O)c1n[nH]c2ccccc12 | i | i | . | i | -4 | i
COc1ccccc1Nc1ncc(C(=O)N2CCN(Cc3ccc(OC)c(OC)c3OC)CC2)c2ccccc12 | i | 6* | 0.037 | i | -14 | i
COc1ccccc1-n1cnnc1SCC(=O)Nc1cccc(S(N)(=O)=O)c1 | i | i | . | i | -6 | i
Cc1ccccc1C(=O)NNC(=S)NC(=O)c1ccccc1 | i | i | 30* | i | -8 | i
Cc1ccc(-c2csc(NC(=O)Cc3ccc(F)cc3)n2)o1 | i | i | 1.4 | 14* | -14 | i
N#CC1=C(N)C(C#N)(C#N)[C@H](c2ccoc2)[C@H]2CN(Cc3ccccc3)CC=C12 | -8.8* | i | i | i | -30 | i
O=C(O)c1ccc(CN2CCCCC2)o1 | i | i | -0.23 | i | 5.1* | i
CCOc1ccc2c3c(c(=O)oc2c1OCC)CCCC3 | -7.3* | i | -1 | i | -4 | i
COc1ccc(OC)c(-c2csc(NC(=O)CSc3ccc([N+](=O)[O-])cc3)n2)c1 | i | 7* | 0.026 | i | -15 | i
COC(=O)N/N=C(\C)c1cccc(C(F)(F)F)c1 | i | i | . | i | -5 | i
O=C(NCc1ccccc1)C(=O)Nc1nc(C23CC4CC(CC(C4)C2)C3)cs1 | i | i | 3.9* | 10* | 18* | i
O=C(O)c1cc(Cl)c2ccccc2c1O | i | 6* | -1.6 | i | -13 | i
CC1=CC(C/C(C)=C/COc2ccc3ccc(=O)oc3c2)OC1=O (centres undefined) | i | i | 0.017 | i | -10 | i
CCN1CCN(Cc2c(O)ccc3c2O/C(=C\C=C\c2ccccc2OC)C3=O)CC1 | i | 6* | i | i | -31 | i
O=C(COC(=O)c1ccccc1Nc1cccc(C(F)(F)F)c1)NCc1ccco1 | i | i | . | i | -1 | -8.9*
CC(=O)c1ccc(NC(=O)CN2C(=O)NC(C)(C3CCCCC3)C2=O)cc1 (centres undefined) | . | . | . | . | . | i
CCOC(=O)Oc1c(OC)cc(C(=O)O[C@@H]2C[C@@H]3CN4CCc5c([nH]c6cc(OC)ccc56)[C@H]4C[C@@H]3[C@H](C(=O)OC)[C@H]2OC)cc1OC | . | . | . | . | . | i
Cc1sc2nc(C(C)C)nc(SCC(=O)NCc3ccco3)c2c1C | i | i | 33* | 12* | 8.7* | i
